Experimental data from different studies.
In brackets after ≈: the same amount, converted by molar mass.

SMILES	organism	test	test system	conditions	measurement	result
c1ccc2c(N3CCCCC3)nc(-n3cccn3)nc2c1	Trypanosoma cruzi	parasite growth, imaging	U2OS	intracellular, amastigote	IC50	8.96 µM
O=[N+]([O-])c1ccc(-c2nc3cccc(O)c3[nH]2)o1	Staphylococcus haemolyticus	microbial killing			MBC	0.5 µg/mL (≈ 2.04 µM)
COc1ccccc1CNC(=O)c1c(N)sc2c1CCCC2	Mycobacterium tuberculosis	microbial growth, resazurin	H37RV		MIC	316 µM (≈ 100 µg/mL)
c1ccc(CNc2nc(-c3ccccn3)nc3ccccc23)cc1	Trypanosoma cruzi	parasite growth, imaging	U2OS	intracellular, amastigote	IC50	1.4 µM
CCOC(=O)c1c(NC(=O)c2ccccc2)sc2c1CCN(C(=O)OC(C)(C)C)C2	Mycobacterium tuberculosis	microbial growth, resazurin	H37RV		MIC	> 200 µM
O=C1NN=C(N=Cc2ccccc2O)C1=NNn1c(-c2ccccc2)nc2ccccc2c1=O	Monascus purpureus	microbial growth, broth dilution			MIC	111 µM (≈ 50 µg/mL)
[H]/N=C(/N)N[C@H]1[C@H](O)[C@@H](O)[C@H](O[C@@H]2O[C@@H](C)[C@](O)(C=O)[C@H]2O[C@@H]2O[C@@H](CO)[C@H](O)[C@@H](O)[C@@H]2NC)[C@@H](N/C(N)=N\[H])[C@@H]1O	Mycobacterium tuberculosis	microbial growth, disc diffusion	ATCC25177	10 µg/disc, 12 days	inhibition zone	40 mm
CCN1CCc2c(sc(N)c2C(=O)O)C1	Mycobacterium tuberculosis	microbial growth, resazurin	H37RV		MIC	> 400 µM
O=C1NN=C(N=Cc2ccc(O)c(O)c2)C1=NNn1c(-c2ccccc2)nc2ccccc2c1=O	Monascus purpureus	microbial growth, broth dilution			MIC	53.5 µM (≈ 25 µg/mL)
Cc1cc2nccc(-c3cccnc3)c2c(C)c1-c1ccc(CN2CCOCC2)cc1	Mycobacterium tuberculosis	microbial growth	H37RV		MIC90	5 µM (≈ 2.05 µg/mL)
O=C(N[C@@H](Cc1ccccc1)C(=O)c1nc2ccccc2s1)[C@H](Cc1ccccc1)NC(=O)N1CCOCC1	Trypanosoma cruzi	parasite growth	TULAHUEN	intracellular, amastigote	IC50	17.5 µM
Cc1ccc2nc(-c3ccc(F)c(F)c3)c(CN3CCN(C4CCCCC4)CC3)n2c1	Trypanosoma cruzi	parasite growth	TULAHUEN	6 days, intracellular, amastigote	EC90	> 5 µM
c1ccc(-c2nc(N3CCC(c4ccccn4)C3)c3ccccc3n2)cc1 (centres unmarked)	Trypanosoma cruzi	parasite growth, imaging	U2OS	intracellular, amastigote	IC50	4.82 µM
CCOC(=O)c1c(NC(=O)c2cc(C(F)(F)F)cc(C(F)(F)F)c2)sc2c1CCN(C(=O)OC(C)(C)C)C2	Mycobacterium tuberculosis	microbial growth, resazurin	H37RV	7 days	MIC	> 100 µM
CC(C)(Nc1nc(-c2ccccn2)nc2ccccc12)c1ccccn1	Trypanosoma cruzi	parasite growth, imaging	U2OS	intracellular, amastigote	IC50	1.4 µM
CC1=NN(CNC(=O)c2ccccc2)C(=O)C1=NNn1c(-c2ccccc2)nc2ccccc2c1=O	Monascus purpureus	microbial growth, broth dilution			MIC	104 µM (≈ 49.8 µg/mL)
COc1ccccc1-c1nc(N2CCC(c3ccccn3)C2)c2ccccc2n1 (centres unmarked)	Trypanosoma cruzi	parasite growth, imaging	U2OS	intracellular, amastigote	IC50	0.91 µM
CCOC(=O)c1cc(-c2ccccc2)sc1NC(=O)c1c(F)c(F)c(F)c(F)c1F	Mycobacterium tuberculosis	microbial growth, resazurin	H37RV		MIC	> 200 µM
CC(C)(C)c1nc(N2CCCCC2)c2ccccc2n1	Trypanosoma cruzi	parasite growth, imaging	U2OS	intracellular, amastigote	IC50	21.5 µM
CCOC(=O)c1c(NC(=O)c2c(F)c(F)c(F)c(F)c2F)sc2c1CCCC2	Mycobacterium tuberculosis	microbial growth, resazurin	H37RV		IC50	13 µM
COc1ccc(Nc2nc(-c3cccs3)nc3ccccc23)cc1	Trypanosoma cruzi	parasite growth, imaging	U2OS	intracellular, amastigote	IC50	5.87 µM
CCOC(=O)c1c(NC(=O)c2c(F)c(F)c(F)c(F)c2F)sc2c1CCN(C(=O)OC(C)(C)C)C2	Mycobacterium tuberculosis	microbial growth, resazurin	H37RV	7 days	MIC	> 100 µM
CC1=NN(CNc2c(O)c(S(=O)(=O)O)cc3ccccc23)C(=O)C1=NNn1c(-c2ccccc2)nc2ccccc2c1=O	Monascus purpureus	microbial growth, broth dilution			MIC	41.8 µM (≈ 25 µg/mL)
